Reference: ChEMBL document CHEMBL4393705, “New chalcone-sulfonamide hybrids exhibiting anticancer and antituberculosis activity” (Eur J Med Chem, 2019)
In brackets after ≈: the same amount, converted by molar mass.

Experiments:
[1] = test system: CCRF-CEM; assay: Anticancer activity against human CCRF-CEM cells assessed as cell growth inhibition measured after 48 hrs by SRB assay; type: functional
Summary of the method: (§1)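 NCI-60 five-dose screen at 100, 10, 1.0, 0.1 and 0.01 µM final. Cells in RPMI-1640 with 5% FBS and 2 mM glutamine were seeded 24 h ahead at 37°C, 5% CO2. Compound exposure was 48 h, followed by TCA fixation and SRB staining, read at 515 nm. GI50 is the concentration giving 50% lower net protein increase than control, using time-zero plates.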

[2] = test system: SK-MEL-28; assay: Anticancer activity against human SK-MEL-28 cells assessed as cell growth inhibition measured after 48 hrs by SRB assay; type: functional; conditions: SK-MEL-28, 48 h
Summary of the method: (§2)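 NCI 60-cell screen, five-dose mode at 100, 10, 1.0, 0.1 and 0.01 µM. Cells grown in RPMI-1640 with 5% FBS and 2 mM L-glutamine, seeded and held 24 h at 37°C, 5% CO2, then exposed for 48 h. Fixed with cold TCA (10% final), stained with 0.4% SRB and read at 515 nm. Time-zero plates were used. GI50 is the concentration giving 50% lower net protein increase than control.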

[3] = test system: SNB-19; assay: Anticancer activity against human SNB19 cells assessed as cell growth inhibition measured after 48 hrs by SRB assay; type: functional; conditions: SNB-19, 48 h; summary of the method: as §2
[4] = test system: A549; assay: Anticancer activity against human A549 cells assessed as cell growth inhibition measured after 48 hrs by SRB assay; type: functional; conditions: A549, 48 h; summary of the method: as §1
[5] = test system: UACC-62; assay: Anticancer activity against human UACC62 cells assessed as cell growth inhibition measured after 48 hrs by SRB assay; type: functional; conditions: UACC-62, 48 h; summary of the method: as §2
[6] = test system: SR; assay: Anticancer activity against human SR cells assessed as cell growth inhibition measured after 48 hrs by SRB assay; type: functional; summary of the method: as §2
[7] = test system: MDA-MB-435; assay: Anticancer activity against human MDA-MB-435 cells assessed as cell growth inhibition measured after 48 hrs by SRB assay; type: functional; conditions: MDA-MB-435, 48 h; summary of the method: as §1
[8] = test system: Mycobacterium tuberculosis; assay: Antitubercular activity against Mycobacterium tuberculosis H37Rv ATCC27294 measured after 2-3 weeks by agar dilution SPOTi assay; type: functional; conditions: H37Rv ATCC 27294
Summary of the method: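 Agar dilution SPOTi on Middlebrook 7H10 with 0.5% glycerol and 10% OADC. Final compound levels 50, 20, 10, 5, 2 mg/L, added from DMSO dilutions. 2 µL of a 10^6 CFU/mL inoculum from a 4-week Löwenstein-Jensen culture spotted per well, incubated 2-3 weeks at 37°C. MIC is the lowest concentration with no visible growth. Repeated on a separate day; isoniazid was the reference.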

[9] = test system: SK-OV-3; assay: Anticancer activity against human SKOV3 cells assessed as cell growth inhibition measured after 48 hrs by SRB assay; type: functional; conditions: SK-OV-3, 48 h; summary of the method: as §2
[10] = test system: PC-3; assay: Anticancer activity against human PC3 cells assessed as cell growth inhibition measured after 48 hrs by SRB assay; type: functional; conditions: PC-3, 48 h; summary of the method: as §1
[11] = test system: NCI-H23; assay: Anticancer activity against human NCI-H23 cells assessed as cell growth inhibition measured after 48 hrs by SRB assay; type: functional; conditions: NCI-H23, 48 h; summary of the method: as §1
[12] = test system: MCF7; assay: Anticancer activity against human MCF7 cells assessed as cell growth inhibition measured after 48 hrs by SRB assay; type: functional; conditions: MCF7, 48 h; summary of the method: as §1
[13] = test system: Staphylococcus aureus; assay: Antibacterial activity against Staphylococcus aureus measured every 120 mins for 36 hrs by LB broth two-fold serial dilution method; type: functional
Summary of the method: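 Panel of 12 laboratory and clinical S. aureus strains with varied drug-susceptibility patterns. Compounds were two-fold serially diluted in LB broth from a maximum of 32 mg/L. Growth was followed by OD600 every 120 min for 36 h. Vancomycin was the positive control, and runs were in duplicate.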

[14] = test system: Mycolicibacterium smegmatis; assay: Antibacterial activity against Mycobacterium smegmatis MC2 155 measured after 48 hrs by agar dilution SPOTi assay; type: functional; conditions: MC2 155, 48 h
Summary of the method: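 SPOTi agar dilution on Middlebrook 7H10 without OADC. Cells were passaged in Middlebrook 7H9 and then spotted. Compounds were tested at 100, 50, 20, 10 and 5 mg/L, with kanamycin as positive control. Plates were incubated 48 h at 37°C. MIC was taken as the lowest concentration with no visible growth.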

[15] = test system: SF-539; assay: Anticancer activity against human SF539 cells assessed as cell growth inhibition measured after 48 hrs by SRB assay; type: functional; conditions: SF-539, 48 h; summary of the method: as §2
[16] = test system: IGROV-1; assay: Anticancer activity against human IGROV1 cells assessed as cell growth inhibition measured after 48 hrs by SRB assay; type: functional; conditions: IGROV-1, 48 h; summary of the method: as §1
[17] = test system: SK-MEL-2; assay: Anticancer activity against human SK-MEL-2 cells assessed as cell growth inhibition measured after 48 hrs by SRB assay; type: functional; conditions: SK-MEL-2, 48 h; summary of the method: as §2
[18] = test system: HOP-92; assay: Anticancer activity against human HOP92 cells assessed as cell growth inhibition measured after 48 hrs by SRB assay; type: functional; conditions: HOP-92, 48 h; summary of the method: as §1
[19] = test system: KM12; assay: Anticancer activity against human KM12 cells assessed as cell growth inhibition measured after 48 hrs by SRB assay; type: functional; conditions: KM12, 48 h; summary of the method: as §1
[20] = test system: U-251; assay: Anticancer activity against human U251 cells assessed as cell growth inhibition measured after 48 hrs by SRB assay; type: functional; conditions: U-251, 48 h; summary of the method: as §2
[21] = test system: 786-0; assay: Anticancer activity against human 786-O cells assessed as cell growth inhibition measured after 48 hrs by SRB assay; type: functional; conditions: 786-0, 48 h; summary of the method: as §1
[22] = Selectivity index, ratio of LC50 for mouse 3T3 cells to MIC for Mycobacterium tuberculosis H37Rv ATCC27294; type: toxicity; conditions: read-out: Selectivity Index
[23] = test system: M14; assay: Anticancer activity against human M14 cells assessed as cell growth inhibition measured after 48 hrs by SRB assay; type: functional; conditions: M14, 48 h; summary of the method: as §1
[24] = test system: HT-29; assay: Anticancer activity against human HT-29 cells assessed as cell growth inhibition measured after 48 hrs by SRB assay; type: functional; conditions: HT-29, 48 h; summary of the method: as §1
[25] = test system: Malme-3M; assay: Anticancer activity against human MALME-3M cells assessed as cell growth inhibition measured after 48 hrs by SRB assay; type: functional; summary of the method: as §1
[26] = test system: MDA-MB-231; assay: Anticancer activity against human MDA-MB-231 cells assessed as cell growth inhibition measured after 48 hrs by SRB assay; type: functional; conditions: MDA-MB-231, 48 h; summary of the method: as §1
[27] = test system: OVCAR-8; assay: Anticancer activity against human OVCAR8 cells assessed as cell growth inhibition measured after 48 hrs by SRB assay; type: functional; conditions: OVCAR-8, 48 h; summary of the method: as §1
[28] = read-out: LC50 (the source's name)

COc1ccc(C(=O)/C=C/c2ccc(Cl)cc2)cc1S(=O)(=O)Nc1c(N)nc(SC)[nH]c1=O gave a GI50 [1] of 2.66 µM, an LC50 [1] greater than 100 µM and a GI50 [2] of 2.1 µM. The CC50 [2, 28] was 17 µM, the GI50 [3] was 2.52 µM and the LC50 [3] was 32.2 µM. The GI50 [4] was 2.57 µM, the LC50 (concentration killing 50% of cells) [4] was 30 µM and the GI50 [5] was 2.33 µM. For the same compound, the CC50 [5, 28] was 27.4 µM, the GI50 [6] was 3.57 µM and the LC50 (concentration giving 50% net cell kill) [6] was greater than 100 µM. For the same compound, the GI50 [7] was 2.95 µM, the LC50 (concentration killing 50% of cells present at time zero) [7] was 48 µM and the MIC [8] was 20 µM (≈ 10.1 µg/mL). It also gave a GI50 [9] of 3.65 µM, an LC50 (concentration killing 50% of cells relative to time zero) [9] of 36.6 µM and a GI50 [10] of 2.53 µM. It also gave an LC50 [10] of 32.8 µM, a GI50 [11] of 2.53 µM and an LC50 [11] of 40.4 µM. For the same compound, the GI50 [12] was 1.97 µM, the LC50 [12] was greater than 100 µM and the MIC [13] was greater than 57 µM. It also gave an MIC [14] greater than 175 µM, a GI50 [15] of 2.1 µM and a CC50 [15, 28] of 15.1 µM. It also gave a GI50 [16] of 3.25 µM, an LC50 (concentration giving 50% net cell kill) [16] of 80.2 µM and a GI50 [17] of 12.8 µM. The CC50 [17, 28] was 61.1 µM, the GI50 [18] was 2.59 µM and the LC50 [18] was 32.6 µM. The GI50 [19] was 2.09 µM, the LC50 (lethal concentration, 50% net cell kill) [19] was 9.76 µM and the GI50 [20] was 1.58 µM. For the same compound, the LC50 [20] was 6.16 µM, the GI50 [21] was 1.95 µM and the CC50 [21, 28] was 8.74 µM. It also gave a selectivity ratio [22] of 0.65, a GI50 [23] of 2 µM and a CC50 [23, 28] of 15.7 µM. It also gave a GI50 [24] of 2.93 µM, an LC50 (concentration giving 50% net cell kill) [24] of 45.3 µM and a GI50 [25] of 3.02 µM. It also gave an LC50 [25] of 41.8 µM, a GI50 [26] of 3.42 µM and an LC50 [26] of 40.3 µM. For the same compound, the GI50 [27] was 3.07 µM and the LC50 (concentration giving 50% net cell kill) [27] was 37.1 µM.
